Assay results from different studies.
Lines come from different studies, so protocols differ.
Target: Protein kinase C theta type (PRKCQ, Homo sapiens, UniProt Q04759)

SMILES	assay	setting	quantity	result
COc1cc2ncnc(Nc3ccc(Oc4ccccc4)c(C)c3C)c2cc1OC	enzyme activity, inhibitor	1 µM	inhibition	8%
Cc1ccc(Nc2nccc(N(C)c3ccc4c(C)n(C)nc4c3)n2)cc1S(N)(=O)=O	enzyme activity, inhibitor	10 µM	inhibition	-3%
CC(C)c1ccc(NC(=O)c2cccs2)c(-c2nc3ccccc3[nH]c2=O)c1	enzyme activity, inhibitor	1 µM	activity vs control	83%
CN1CC(Oc2cnc(C#N)cc2-c2ccn3nc(NC(=O)C4CC4)cc3c2)C1	enzyme activity, inhibitor	1 µM	inhibition	-2%
O=C(NCCCC1CCCCC1)c1ccc(CNC(=O)c2cnn(-c3ccccc3)c2C(F)(F)F)cc1	cell-free assay, competition with immobilised ligand	0.1 µM	remaining binding	100%
CC(C)(C)c1nc(-c2cccc(NS(=O)(=O)c3c(F)cccc3F)c2F)c(-c2ccnc(N)n2)s1	enzyme activity, inhibitor, radiometric	1 µM	remaining activity	120%
CCCOc1ccc(OC)c(F)c1C(=O)c1ccc(C(=O)N[C@@H]2CNC[C@H]2NC(=O)c2ccc3[nH]ncc3c2)cc1	enzyme activity, inhibitor	10 µM	remaining activity	22%
COc1cc(Cl)c(C(=O)N[C@@H](CN[C@H]2CC[C@@H](N)CC2)Cc2ccc(C#N)cc2)cc1-c1ccc(CN[C@H](C)c2ccc(C)cc2)o1	enzyme activity, inhibitor	1 µM	remaining activity	106%
COc1cc2c(Nc3ccc(Br)cc3F)ncnc2cc1OCC1CCN(C)CC1	cell-free assay	0.5 µM	remaining signal	100%
Cn1cnc(Br)c1C1=CN(c2ncnc3[nH]cnc23)CCS1	enzyme activity, inhibitor, radiometric	50 nM	inhibition	64.1%
CN(C)C1CCN(CC#Cc2nn(C3CCCC3)c3nc(NCc4ccccc4)ncc23)C1 (stereo not drawn)	enzyme activity, inhibitor, FRET	0.1 µM	inhibition	-1%
F[C@@H]1CCN(c2nccc(-c3cnn4ncccc34)n2)C1	binding	1 µM	remaining binding	100%
COc1cccc(CNC(=O)c2nc3scc(COCc4ccc(C(=O)O)cc4)c3c(=O)[nH]2)c1	cell-free assay, competition with immobilised ligand	1 µM	remaining binding	100%
Nc1nc(Nc2ccc(S(N)(=O)=O)cc2)nn1C(=O)c1c(F)cccc1F	cell-free assay	0.5 µM	remaining signal	114%
CCOc1cc(-c2nncn2C)ccc1Nc1ncc2cc(C)nc(NCC(C)(C)C)c2n1	enzyme activity, inhibitor, FRET	1 µM	inhibition	< 15%
CNC(=O)c1cc(Oc2ccc(NC(=O)Nc3ccc(Cl)c(C(F)(F)F)c3)cc2)ccn1	enzyme activity, inhibitor	10 µM	inhibition	-12%
O=C(Nc1cnn(-c2csc(C(=O)NC3COC3)c2)c1)Nc1c(F)cccc1Cl	enzyme activity, inhibitor	5 µM	remaining activity	94.7%
CO[C@@H](C)c1c(Nc2ccc([C@@H](N(C)C(=O)C3CCS(=O)(=O)CC3)C(F)(F)F)cc2)cnc2cc(Cl)nn12	cell-free assay, competition with immobilised ligand	1 µM	remaining binding	98%
CNCc1ccc(-c2cc(-c3nc(-c4ccc(S(=O)(=O)C(C)C)cc4)cnc3N)on2)cc1	enzyme activity, inhibitor	0.4 µM	inhibition	0%
C[C@@H](N)[C@H]1CC[C@H](C(=O)Nc2ccncc2)CC1	enzyme activity, inhibitor, TR-FRET	10 µM	inhibition	82.7%
Cn1nc(C(F)(F)F)cc1-c1cnc(N2CCc3cc(S(=O)(=O)Nc4c(F)cc(Cl)cc4F)cc(N4CCCC4=O)c32)nc1	cell-free assay, competition with immobilised ligand	1 µM	remaining binding	100%
Cc1ccc(NC(=O)c2ccc(C)c(C(F)(F)F)c2)cc1C#Cc1nn(C2CCC(O)CC2)c2ncnc(N)c12 (stereo not drawn)	cell-free assay	10 µM	remaining signal	103%
CCS(=O)(=O)c1cc2cc(C[C@@](O)(CC(C)(C)c3ccc(F)cc3C(N)=O)C(F)(F)F)[nH]c2cn1	cell-free assay, competition with immobilised ligand	1 µM	remaining binding	97%
N#CCCc1ccc2c(c1)-c1[nH]c3ccc([N+](=O)[O-])cc3c1CC(=O)N2	cell-free assay	0.5 µM	remaining signal	111%
Cc1c[nH]c2nccc(Oc3c(F)cc(Nc4cc(Cl)nc(N)n4)cc3F)c12	cell-free assay, competition with immobilised ligand	0.1 µM	remaining binding	66%
CS(=O)(=O)CCNCc1ccc(-c2ccc3ncnc(Nc4ccc(OCc5cccc(F)c5)c(Cl)c4)c3c2)o1	cell-free assay	0.5 µM	remaining signal	72.4%
CC(=O)Nc1c(C(C)=O)c(=O)n(C)c2nc(-c3ccc(Cl)cc3Cl)c(-c3ccc(Cl)cc3)cc12	cell-free assay, competition with immobilised ligand	1 µM	remaining binding	100%
CCCS(=O)(=O)Nc1ccc(F)c(C(=O)c2c[nH]c3ncc(-c4ccc(Cl)cc4)cc23)c1F	enzyme activity, inhibitor	1 µM	inhibition	< 10%
CNCc1ccccc1-c1csc([C@H](C)Nc2nc(C)nc3cc(OC)c(OC)cc23)c1	cell-free assay, competition with immobilised ligand	1 µM	remaining binding	100%
Cc1ccc(C(=O)Nc2ccc(CN3CCN(C)CC3)c(C(F)(F)F)c2)cc1C#Cc1cnc2cccnn12	enzyme activity	23.5 nM	remaining activity	96%
